ChEMBL document CHEMBL1132573, “Novel antitumor 2-cyanoaziridine-1-carboxamides” (J Med Chem, 1999)

Tests used:
[1] = Number of colony forming cells of human sarcoma tumor showing sensitivity among the 8 colony forming cells tested in vitro at compound concentration of 10 uM; assay type: functional
Outline: (§1)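 Fresh human tumor specimens, obtained from patients at the Arizona Cancer Center, were tested as tumor-colony-forming cells in the human tumor cloning assay. Sensitivity was scored as a 50% or greater decrease in […] uptake by treated colony-forming cells relative to untreated control colony-forming cells. The value is the count of sensitive specimens among those tested.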

[2] = Number of colony forming cells of human gynecologic tumor showing sensitivity among the 4 colony forming cells tested in vitro at compound concentration of 1.0 uM; assay type: functional
Outline: (§2)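 Fresh human tumor specimens from patients at the Arizona Cancer Center, run in the human tumor cloning (colony-forming) assay by a standard protocol. Read-out was [3H]thymine uptake by tumor-colony-forming cells.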

[3] = test system: Breast carcinoma cell; assay: Number of colony forming cells of human breast tumor showing sensitivity among the 4 colony forming cells tested in vitro at compound concentration of 1.0 uM; assay type: functional; outline: as §2
[4] = Number of colony forming cells of human sarcoma tumor showing sensitivity among the 8 colony forming cells tested in vitro at compound concentration of 1.0 uM; assay type: functional; outline: as §1
[5] = Number of colony forming cells of human myeloma tumor showing sensitivity among the 3 colony forming cells tested in vitro at compound concentration of 10 uM; assay type: functional; outline: as §2
[6] = test system: A549; assay: Inhibition of cell growth in (A-549) lung cell line; assay type: functional, cell-based; settings: Homo sapiens
[7] = Number of colony forming cells of human gynecologic tumor showing sensitivity among the 4 colony forming cells tested in vitro at compound concentration of 10 uM; assay type: functional; outline: as §2
[8] = Number of colony forming cells of human stomach tumor showing sensitivity among the 1 colony forming cells tested in vitro at compound concentration of 10 uM; assay type: functional; outline: as §1
[9] = test system: MCF7; assay: Inhibition of cell growth in (MCF7 breast) dox cell line; assay type: functional, cell-based; settings: Homo sapiens
[10] = Number of colony forming cells of human ovary tumor showing sensitivity among the 12 colony forming cells tested in vitro at compound concentration of 0.1 uM; assay type: functional, Female gonad; outline: as §2
[11] = Number of colony forming cells of human gynecologic tumor showing sensitivity among the 4 colony forming cells tested in vitro at compound concentration of 0.1 uM; assay type: functional; outline: as §2
[12] = Number of colony forming cells of human myeloma tumor showing sensitivity among the 3 colony forming cells tested in vitro at compound concentration of 0.1 uM; assay type: functional; outline: as §2
[13] = Number of colony forming cells of human melanoma tumor showing sensitivity among the 10 colony forming cells tested in vitro at compound concentration of 10 uM; assay type: functional; outline: as §2
[14] = Number of colony forming cells of human ovary tumor showing sensitivity among the 12 colony forming cells tested in vitro at compound concentration of 10 uM; assay type: functional, Female gonad; outline: as §2
[15] = test system: WiDr; assay: Inhibition of cell growth in drug sensitive WiDr colon cell line; assay type: functional, cell-based; settings: Homo sapiens
[16] = Number of colony forming cells of human lung tumor showing sensitivity among the 2 colony forming cells tested in vitro at compound concentration of 1.0 uM; assay type: functional; outline: as §2
[17] = test system: Breast carcinoma cell; assay: Number of colony forming cells of human breast tumor showing sensitivity among the 4 colony forming cells tested in vitro at compound concentration of 0.1 uM; assay type: functional; outline: as §2
[18] = Number of colony forming cells of human lung tumor showing sensitivity among the 2 colony forming cells tested in vitro at compound concentration of 10 uM; assay type: functional; outline: as §2
[19] = test system: MCF7; assay: Inhibition of cell growth in drug sensitive MCF-7 breast cell line; assay type: functional, cell-based; settings: Homo sapiens
[20] = Number of colony forming cells of human melanoma tumor showing sensitivity among the 10 colony forming cells tested in vitro at compound concentration of 1.0 uM; assay type: functional; outline: as §2
[21] = test system: WiDr; assay: Inhibition of cell growth in drug resistant WiDr colon cell line; assay type: functional, cell-based; settings: Homo sapiens
[22] = test system: RPMI-8226; assay: Inhibition of cell growth in drug sensitive 8226 myeloma cell line; assay type: functional, cell-based; settings: Homo sapiens
[23] = Number of colony forming cells of human stomach tumor showing sensitivity among the 1 colony forming cells tested in vitro at compound concentration of 1.0 uM; assay type: functional; outline: as §1
[24] = Number of colony forming cells of human sarcoma tumor showing sensitivity among the 2 colony forming cells tested in vitro at compound concentration of 0.1 uM; assay type: functional; outline: as §1
[25] = Number of colony forming cells of human melanoma tumor showing sensitivity among the 5 colony forming cells tested in vitro at compound concentration of 0.1 uM; assay type: functional; outline: as §2
[26] = Number of colony forming cells of human stomach tumor showing sensitivity among the 1 colony forming cells tested in vitro at compound concentration of 0.1 uM; assay type: functional; outline: as §1
[27] = Number of colony forming cells of human lung tumor showing sensitivity among the 2 colony forming cells tested in vitro at compound concentration of 0.1 uM; assay type: functional; outline: as §2
[28] = test system: MCF7; assay: Inhibition of cell growth in (MCF7 breast) mitox cell line; assay type: functional, cell-based; settings: Homo sapiens
[29] = Number of colony forming cells of human ovary tumor showing sensitivity among the 11 colony forming cells tested in vitro at compound concentration of 1.0 uM; assay type: functional, Female gonad; outline: as §2
[30] = test system: Breast carcinoma cell; assay: Number of colony forming cells of human breast tumor showing sensitivity among the 4 colony forming cells tested in vitro at compound concentration of 10 uM; assay type: functional; outline: as §2
[31] = Number of colony forming cells of human myeloma tumor showing sensitivity among the 3 colony forming cells tested in vitro at compound concentration of 1.0 uM; assay type: functional; outline: as §2

N=C1NC(=O)N2CC12 (stereo unspecified) [IMEXON]
Sensitivity [1]: 5 | Sensitivity [2]: 0 | Sensitivity [3]: 2 | Sensitivity [4]: 2 | Sensitivity [5]: 3 | IC50 [6]: > 72 µM | Sensitivity [7]: 1 | Sensitivity [8]: 1 | IC50 [9]: > 18 µM | Sensitivity [10]: 4 | Sensitivity [11]: 0 | Sensitivity [12]: 3 | Sensitivity [13]: 8 | Sensitivity [14]: 8 | IC50 [15]: > 72 µM | Sensitivity [16]: 0 | Sensitivity [17]: 0 | Sensitivity [18]: 2 | IC50 [19]: > 18 µM | Sensitivity [20]: 4 | IC50 [21]: > 72 µM | IC50 [22]: 17 µM | Sensitivity [23]: 0 | Sensitivity [24]: 0 | Sensitivity [25]: 3 | Sensitivity [26]: 0 | Sensitivity [27]: 0 | IC50 [28]: > 18 µM | Sensitivity [29]: 3 | Sensitivity [30]: 3 | Sensitivity [31]: 3
